# ChEMBL document CHEMBL1121982 (J Med Chem, 1982)
# Key:
# [1] = biological target: T1, Delta-type opioid receptor (Mus musculus, UniProt P32300); test: Inhibitory potency against Opioid receptor delta 1 in the mouse vas deferens assay; format: functional, tissue-based
# How it was run: (§1)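 Vasa deferentia were taken from adult male Swiss Webster albino mice (30-50 g) killed by cervical dislocation. Fat, connective tissue and the blood vessel were removed and semen was expressed. Contractions were recorded with a force transducer, and twitch-height reduction at several doses gave log dose-response curves.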
# [2] = biological target: T2, Mu-type opioid receptor (Rattus norvegicus, UniProt P33535); test: Inhibition of binding of [3H]naloxone to Opioid receptor mu 1 in the rat brain homogenate; format: tissue-based
# [3] = biological target: T3, Delta-type opioid receptor (Rattus norvegicus, UniProt P33533); test: Inhibition of [3H][D-Ala2,D-Leu5]enkephalin binding to Opioid receptor delta 1 in the rat brain homogenate; format: tissue-based
# [4] = biological target: T3, Delta-type opioid receptor; test: Inhibition of binding of [3H][D-Ala2,D-Leu5]enkephalin to Opioid receptor delta 1 in the rat brain homogenate; format: tissue-based
# [5] = biological target: Mu-type opioid receptor (Cavia porcellus) (UniProt P97266); test: Sensitivity to naloxone against Opioid receptor mu 1 in the guinea pig ileum assay; format: functional, tissue-based
# How it was run: (§2)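 Ke for naloxone as antagonist in the isolated tissue assay. It was derived from the ratio of agonist IC50 values measured with and without a fixed naloxone concentration.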
# [6] = biological target: Delta-type opioid receptor (Mus musculus) (UniProt P32300); test: […] in mouse vas deferens assay for Opioid receptor delta 1; format: functional; how it was run: as §2
# [7] = biological target: Delta-type opioid receptor (Rattus norvegicus) (UniProt P33533); test: (§3) Ki ratio measured as the inhibitory effect against delta/mu receptor.
# [8] = IC50 ratio measured as inhibitory potencies in mouse vas deferens and guinea pig ileum assays; format: functional
# [9] = biological target: T4, Mu-type opioid receptor (Cavia porcellus, UniProt P97266); test: Inhibitory potency against Opioid receptor mu 1 in the guinea pig ileum assay; format: functional, tissue-based
# How it was run: (§4)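 Guinea pig ileum bioassay. Twitch-height reduction at several doses gave log dose-response curves.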
# [10] = biological target: T1, Delta-type opioid receptor; test: Inhibitory potency against Opioid receptor delta 1 in mouse vas deferens assay; format: functional, tissue-based; how it was run: as §1
# [11] = biological target: T4, Mu-type opioid receptor; test: Inhibitory potency against mu receptor in guinea pig ileum assay; format: functional, tissue-based; how it was run: as §4
# [12] = biological target: Delta-type opioid receptor (Mus musculus) (UniProt P32300); test: as §3
# [13] = biological target: Delta-type opioid receptor (Mus musculus) (UniProt P32300); test: IC50 ratio measured as the inhibitory potencies of MVD/GPI.
# [14] = biological target: T2, Mu-type opioid receptor; test: Inhibition of [3H]-naloxone binding to mu receptor in rat brain homogenate; format: tissue-based
# [15] = biological target: Mu-type opioid receptor (Cavia porcellus) (UniProt P97266); test: Sensitivity to naloxone against mu receptor in guinea pig ileum assay; format: functional, tissue-based; how it was run: as §2
# [16] = biological target: T3, Delta-type opioid receptor; test: Inhibition of binding of [3H][D-Ala2,D-Leu5]enkephalin to delta receptor in the rat brain homogenate; format: tissue-based
# [17] = biological target: T2, Mu-type opioid receptor; test: Inhibition of [3H]naloxone binding to Opioid receptor mu 1 in rat brain homogenate; format: tissue-based
# [18] = Ki ratio measured as inhibitory effect against delta and mu opioid receptors
# [19] = biological target: Mu-type opioid receptor (Mus musculus, UniProt P42866); test: Inhibitory potency against Opioid receptor mu 1 in mouse vas deferens assay; format: functional, tissue-based; how it was run: as §1
# Sequence of Mu-type opioid receptor (Mus musculus, UniProt P42866) (P42866 whole entry): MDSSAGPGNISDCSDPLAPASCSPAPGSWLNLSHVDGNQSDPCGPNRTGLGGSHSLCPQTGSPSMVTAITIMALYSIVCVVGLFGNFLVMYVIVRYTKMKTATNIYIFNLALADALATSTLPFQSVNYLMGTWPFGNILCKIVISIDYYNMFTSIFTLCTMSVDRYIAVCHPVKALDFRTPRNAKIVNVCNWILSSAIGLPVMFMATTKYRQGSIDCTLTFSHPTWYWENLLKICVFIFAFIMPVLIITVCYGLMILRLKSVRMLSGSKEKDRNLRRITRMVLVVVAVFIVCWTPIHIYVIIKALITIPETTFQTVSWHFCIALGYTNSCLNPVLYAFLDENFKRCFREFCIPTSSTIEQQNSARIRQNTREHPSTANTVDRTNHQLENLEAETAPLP
# T3 sequence (P33533 whole entry): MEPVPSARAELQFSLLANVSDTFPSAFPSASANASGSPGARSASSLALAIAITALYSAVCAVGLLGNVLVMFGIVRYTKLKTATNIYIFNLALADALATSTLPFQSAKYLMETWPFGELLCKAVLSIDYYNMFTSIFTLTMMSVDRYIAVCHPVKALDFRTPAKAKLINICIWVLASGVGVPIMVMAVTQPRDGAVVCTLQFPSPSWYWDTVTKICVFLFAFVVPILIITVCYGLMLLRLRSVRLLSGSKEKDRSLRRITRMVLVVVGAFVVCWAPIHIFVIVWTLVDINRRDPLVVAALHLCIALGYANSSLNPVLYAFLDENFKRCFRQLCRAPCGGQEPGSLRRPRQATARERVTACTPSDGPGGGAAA
# Sequence of Delta-type opioid receptor (Rattus norvegicus) (P33533 whole entry): as above
# T4 sequence (P97266 whole entry): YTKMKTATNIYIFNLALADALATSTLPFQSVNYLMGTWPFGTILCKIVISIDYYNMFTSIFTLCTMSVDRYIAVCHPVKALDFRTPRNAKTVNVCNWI
# Sequence of Mu-type opioid receptor (Cavia porcellus) (P97266 whole entry): as above
# T2 sequence (P33535 whole entry): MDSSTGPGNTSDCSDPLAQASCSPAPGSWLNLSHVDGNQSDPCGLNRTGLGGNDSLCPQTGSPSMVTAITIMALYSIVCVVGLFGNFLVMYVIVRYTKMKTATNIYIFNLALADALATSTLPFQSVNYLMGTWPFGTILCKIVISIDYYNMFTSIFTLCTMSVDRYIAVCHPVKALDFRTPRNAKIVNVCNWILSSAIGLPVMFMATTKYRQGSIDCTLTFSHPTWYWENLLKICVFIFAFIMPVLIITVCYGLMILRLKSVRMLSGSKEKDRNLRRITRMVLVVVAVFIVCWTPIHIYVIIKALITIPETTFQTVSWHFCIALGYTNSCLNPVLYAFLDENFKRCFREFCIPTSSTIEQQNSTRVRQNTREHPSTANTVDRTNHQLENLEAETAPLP
# T1 sequence (P32300 whole entry): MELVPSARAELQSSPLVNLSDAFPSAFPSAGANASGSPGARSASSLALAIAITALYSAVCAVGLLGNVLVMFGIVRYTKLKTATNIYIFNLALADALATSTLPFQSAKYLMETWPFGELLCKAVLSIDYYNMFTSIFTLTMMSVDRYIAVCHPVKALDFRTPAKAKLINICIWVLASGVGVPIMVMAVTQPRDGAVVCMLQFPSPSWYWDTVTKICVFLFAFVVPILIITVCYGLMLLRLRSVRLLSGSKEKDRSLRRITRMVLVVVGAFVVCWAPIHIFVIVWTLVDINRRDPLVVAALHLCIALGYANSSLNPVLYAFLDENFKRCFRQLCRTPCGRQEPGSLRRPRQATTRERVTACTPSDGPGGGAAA
# Sequence of Delta-type opioid receptor (Mus musculus) (P32300 whole entry): as above
structure (smiles),measurement,setting,value
CC(=O)O.CCC[C@@H](NC(=O)[C@@H](N)Cc1ccc(O)cc1)C(=O)NCC(=O)N[C@@H](Cc1ccccc1)C(=O)N[C@@H](CC(C)C)C(N)=O,IC50,[1],21 nM
same,IC50,[2],5.89 nM
same,Ki,[2],3.27 nM
same,Ki,[3],3.1 nM
same,IC50,[4],6.81 nM
same,Ke,[5],0.227 nM
same,Ke,[6],3.52 nM
same,Ratio,[7],0.95
same,Ratio,[8],0.905
same,IC50,[9],23.2 nM
CC(=O)O.CC[C@@H](NC(=O)[C@@H](N)Cc1ccc(O)cc1)C(=O)NCC(=O)N[C@@H](Cc1ccccc1)C(=O)N[C@@H](CC(C)C)C(N)=O,IC50,[10],45.6 nM
same,IC50,[2],10.1 nM
same,Ki,[2],5.61 nM
same,Ki,[3],4.06 nM
same,IC50,[4],8.94 nM
same,Ke,[5],0.181 nM
same,Ke,[6],1.5 nM
same,Ratio,[7],0.72
same,Ratio,[8],1.59
same,IC50,[9],28.7 nM
CC(C)C[C@H](NC(=O)[C@H](Cc1ccccc1)NC(=O)CNC(=O)[C@@H](C)NC(=O)[C@@H](N)Cc1ccc(O)cc1)C(N)=O,IC50,[1],8.26 nM
same,IC50,[11],7.63 nM
same,Ke,[5],0.401 nM
same,Ke,[6],2.36 nM
CC(C)C[C@@H]1NC(=O)[C@H](Cc2ccccc2)NC(=O)CNC(=O)[C@H](NC(=O)[C@@H](N)Cc2ccc(O)cc2)CCCCNC1=O,IC50,[10],141 nM
same,IC50,[2],22.4 nM
same,Ki,[2],12.4 nM
same,Ki,[3],14.6 nM
same,IC50,[4],32.2 nM
same,Ke,[5],0.416 nM
same,Ke,[6],0.36 nM
same,Ratio,[12],1.18
same,Ratio,[13],29.4
same,IC50,[9],4.8 nM
CC(C)C[C@@H]1NC(=O)[C@H](Cc2ccccc2)NC(=O)CNC(=O)[C@H](NC(=O)[C@@H](N)Cc2ccc(O)cc2)CCCNC1=O,Ki,[2],31.4 nM
same,IC50,[14],56.6 nM
same,Ke,[15],0.671 nM
same,Ki,[3],100 nM
same,IC50,[4],221 nM
same,Ke,[6],0.216 nM
same,Ratio,[12],3.18
same,Ratio,[13],9.9
same,IC50,[9],48 nM
CC(=O)O.CC(C)C[C@@H]1NC(=O)[C@H](Cc2ccccc2)NC(=O)CNC(=O)[C@H](NC(=O)[C@@H](N)Cc2ccc(O)cc2)CNC1=O,IC50,[1],73.1 nM
same,IC50,[2],95.8 nM
same,Ki,[3],53.6 nM
same,IC50,[16],118 nM
same,Ke,[5],0.275 nM
same,Ke,[6],0.387 nM
same,Ki,[17],53.2 nM
same,Ratio,[8],3.12
same,Ratio,[18],1.01
same,IC50,[9],23.4 nM
CC(=O)O.CC(C)C[C@@H]1NC(=O)[C@H](Cc2ccccc2)NC(=O)CNC(=O)[C@H](NC(=O)[C@@H](N)Cc2ccc(O)cc2)CCNC1=O,Ratio,[8],5.77
CC(=O)O.N[C@@H](Cc1ccc(O)cc1)C(=O)N[C@@H]1CCCCNC(=O)[C@H](Cc2ccccc2)NC(=O)CNC1=O,IC50,[1],33.8 nM
same,IC50,[2],5.58 nM
same,Ki,[2],3.1 nM
same,IC50,[4],98.3 nM
same,Ki,[4],44.7 nM
same,Ke,[5],0.875 nM
same,Ke,[6],0.606 nM
same,Ratio,[8],4.77
same,Ratio,[18],14.4
same,IC50,[9],7.09 nM
CC(=O)O.CCCC[C@@H](NC(=O)[C@@H](N)Cc1ccc(O)cc1)C(=O)NCC(=O)N[C@@H](Cc1ccccc1)C(=O)N[C@@H](CC(C)C)C(N)=O,IC50,[1],25.2 nM
same,IC50,[2],4.08 nM
same,Ki,[2],2.27 nM
same,Ki,[3],4.35 nM
same,IC50,[4],9.57 nM
same,Ke,[5],0.729 nM
same,Ke,[6],3.19 nM
same,Ratio,[7],1.92
same,Ratio,[8],1.02
same,IC50,[9],24.6 nM
CN1CC[C@]23CCCC[C@H]2[C@H]1Cc1ccc(O)cc13 [LEVORPHANOL],Ke,[5],0.127 nM
same,Ke,[6],0.587 nM
same,Ratio,[8],16.4
same,IC50,[9],17 nM
same,IC50,[19],278 nM
CC(C)C[C@@H]1NC(=O)[C@@H](Cc2ccccc2)NC(=O)CNC(=O)[C@H](NC(=O)[C@@H](N)Cc2ccc(O)cc2)CCNC1=O,Ke,[5],0.122 nM
same,Ke,[6],0.576 nM
same,Ratio,[18],8.33
CC(=O)O.CC(C)C[C@H]1NC(=O)[C@H](Cc2ccccc2)NC(=O)CNC(=O)[C@H](NC(=O)[C@@H](N)Cc2ccc(O)cc2)CCCCNC1=O,IC50,[1],17.5 nM
same,IC50,[2],8.51 nM
same,Ki,[2],4.73 nM
same,Ki,[3],21.7 nM
same,IC50,[4],47.8 nM
same,Ke,[5],0.553 nM
same,Ke,[6],2.37 nM
same,Ratio,[8],7.32
same,Ratio,[18],4.59
same,IC50,[9],2.39 nM
CC(C)C[C@@H]1NC(=O)[C@H](Cc2ccccc2)NC(=O)CNC(=O)[C@H](NC(=O)[C@@H](N)Cc2ccc(O)cc2)CCNC1=O,IC50,[1],81.4 nM
same,IC50,[2],24.9 nM
same,Ki,[2],13.8 nM
same,Ki,[3],115 nM
same,IC50,[4],253 nM
same,IC50,[9],14.1 nM
